What is called Vd/F is the apparent distribution volume after extravascular dosing.

Results on 1 compound are retold here after PMC6865048 (Clinical cancer research : an official journal of the …, 2018).

Several values for one entry are separate records, joined by “and”; a condition that tells them apart may be missing. Identical values can stand only once. Entries after “also recorded” stand apart in the source; their conditions may differ. Like-named read-outs stand apart in the source and are kept apart here.

The subject of one data set is phosphohistone-3 (PH3). The class given is in vivo, human. Conditions: for PH3 expression vs matched archival tissue: 8 hours. In a few lines: (§1)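 A 0.5 cm³ re-resection tumor sample, snap-frozen at -80° C, was compared with FFPE tissue from the same patient's initial resection by IHC. Antibody conditions: γH2AX 1:100, 1 h at room temperature; PH3 1:100, overnight at 4°C; CC3 1:50, overnight at 4°C. Staining was quantified by semiquantitative image analysis. Mean fold change was tested against 1.000 by two-sided one-sample t test, or Wilcoxon signed-rank test if non-normal.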

Data set [1] is described as follows: Safety assessment in the phase 0 trial. The class given is in vivo, human. Conditions: single oral dose 100, 200 or 400 mg, 20 glioblastoma patients. In a few lines:
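Twenty adult glioblastoma patients took a single oral dose before tumor resection. Screening collected demographics and medical history. Baseline safety assessments were physical examination, vital signs, ECOG performance status, concomitant medication record, hematology, biochemistry and urinalysis.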

Data set [2] is classed as in vivo, human. Conditions: single oral dose of 400 mg, at 2 to 24 h. The gist of the method: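 Adult recurrent glioblastoma patients took a single oral dose before resection. Contrast-enhancing tumor was taken intraoperatively, rinsed in ice-cold PBS, blot-dried, snap-frozen and held at -80° C. EDTA blood was spun at 4°C, 1,500 × g, 10 min. Total drug in plasma and tumor was measured by validated LC/MS-MS, and fraction unbound by equilibrium dialysis. Unbound concentration = total × fraction unbound. Kp and Kp,uu = tumor/plasma total and unbound ratios.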

The format of data set [3] is in vivo, human.
The subject of another data set is Wee1. Conditions: cell-based assays; ref https://ncats.nih.gov/files/AZD1775.pdf; cited from earlier work.
A further data set relates to cleaved caspase-3 (CC3). The data set is described as follows: IHC of programmed cell death in resected tumor vs matched archival tissue. The class given is in vivo, human. Conditions: for CC3 apoptotic marker vs matched archival tissue: 8 hours. In a few lines: as §1
The subject of a further data set is γH2AX. The data set is described as follows: IHC of double-strand DNA damage in resected tumor vs matched archival tissue. Conditions: 8 hours. The class given is in vivo, human. In a few lines: as §1
The mark [4] stands for this setting: 8-hour posttreatment interval (discussion).
Where [5] appears, read: covariate model, estimate (%RSE).

Consider `C=CCn1c(=O)c2cnc(Nc3ccc(N4CCN(C)CC4)cc3)nc2n1-c1cccc(C(C)(C)O)n1` [AZD1775], for which the cell-cycling result in the data set on phosphohistone-3 (PH3) (setting [4]) is on record as “increased over threefold”. In addition, the PH3 expression change result with phosphohistone-3 (PH3) (8-hour time interval, all dose cohorts together (n = 12), P = 0.0210) is on record as “increased significantly”. Also, the “PH3 expression vs matched archival tissue” value is “Increased expression” in the data set on phosphohistone-3 (PH3) (200-mg dose cohort) and “substantially increased” in the data set on phosphohistone-3 (PH3) (400-mg dose cohort). Also, the “tolerability / adverse effects” value in data set [1] is on record as “No drug-related adverse events; also recorded: well-tolerated; no significant adverse effects were observed”. Moreover, the “mean unbound AZD1775 tumor concentration” value in data set [2] came out at 85 ng/g. For the same compound, the “CL/F, apparent oral clearance” value in data set [3] (base model, estimate (%RSE)) was 160 (15) L/hour; in data set [3] (covariate model, typical patient with GFR of 98 mL/minute, estimate (%RSE)) it was 160 L/hour and 160^a (14) L/hour. In addition, the “IIV of Ka” value is recorded as 100 (310) CV% in data set [3] (base model, estimate (%RSE)) and 100 (300) CV% in data set [3] (setting [5]). Also, the Ka in data set [3] (base model, estimate (%RSE)) is 2.00 (114) h^−1; in data set [3] (setting [5]), 2.10 (111) h^−1. Moreover, the “B, covariate effect of glomerular filtration rate on CL/F” value in data set [3] (covariate model, CL/F = A + B × (GFR - 98), estimate (%RSE)) is 1.7 (44). Moreover, the “V/F, apparent volume of distribution” value in data set [3] (setting [5]) is recorded as 1,500 (17) L. For the same compound, the “interindividual variability of CL/F explained by glomerular filtration rate” value in data set [3] (covariate on CL/F) was 17%. In addition, in data set [3] (human, plasma, oral), the Vd/F came out at 1500 L. Further, in data set [3] (one-compartment model, single oral dose 100, 200, 400 mg, glioblastoma patients), the “first-order absorption rate constant (Ka)” value worked out at 2.1 h⁻¹. In addition, the “in vitro IC50 for inhibition of Wee1 activity and induction of DNA damage as well as G2 checkpoint escape” value in the data set with Wee1 is 0.04 µg/mL. Moreover, in the data set with cleaved caspase-3 (CC3) (setting [4]), the programmed cell death entry is “increased threefold”. Further, the “mean increase in CC3 expression” value in the data set with cleaved caspase-3 (CC3) (8-hour time interval, all dose cohorts together (n = 12), P = 0.0727) is reported as “+112.2%”. Also, the “CC3 apoptotic marker vs matched archival tissue” value in the data set with cleaved caspase-3 (CC3) (200-mg dose cohort) is reported as “increased most”; in the data set on cleaved caspase-3 (CC3) (400-mg group), “modest increase”. In addition, the “double-stranded DNA damage measured by γH2AX vs matched archival tissue” value is “less dramatic” with γH2AX (100- and 400-mg dose cohorts); “increased” with γH2AX (200-mg dose cohort).
